Assays:
ASPACDRAFT_127619 = molecular target: T1, ASPACDRAFT_127619 (Aspergillus aculeatus, UniProt A0A1L9WG58); experiment: Competitive ABP labeling by 8 against substrates, recombinant enzyme; assay type: binding, A. aculeatus
T1 sequence (A0A1L9WG58 23-338): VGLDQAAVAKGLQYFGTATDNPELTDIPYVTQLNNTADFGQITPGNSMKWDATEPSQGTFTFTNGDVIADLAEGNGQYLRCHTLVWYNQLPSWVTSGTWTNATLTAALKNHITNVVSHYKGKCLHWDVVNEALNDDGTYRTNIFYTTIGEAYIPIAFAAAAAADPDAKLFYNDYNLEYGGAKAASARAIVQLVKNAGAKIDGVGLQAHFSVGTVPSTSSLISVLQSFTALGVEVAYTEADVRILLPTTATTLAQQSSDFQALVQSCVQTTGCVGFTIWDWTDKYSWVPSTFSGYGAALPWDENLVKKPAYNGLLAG
Procedure, shortened: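 Labeling of recombinant GH10 xylanase used 100 nM xylobiose Cy5 ABP for 10 min at room temperature, with competing substrates (e.g. polysaccharides) added. Loss of in-gel fluorescence with competitor concentration gave IC50. Assays were also repeated at 20 min, 37 °C, 1 μM ABP. Three or four technical replicates.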

[1] = molecular target: T2, ∼130 kDa band (XlnD, β-xylosidase) (Aspergillus niger, UniProt O00089); experiment: ABP labeling of secretomes and competition by inhibitors; assay type: binding, A. niger
T2 sequence (O00089 27-804): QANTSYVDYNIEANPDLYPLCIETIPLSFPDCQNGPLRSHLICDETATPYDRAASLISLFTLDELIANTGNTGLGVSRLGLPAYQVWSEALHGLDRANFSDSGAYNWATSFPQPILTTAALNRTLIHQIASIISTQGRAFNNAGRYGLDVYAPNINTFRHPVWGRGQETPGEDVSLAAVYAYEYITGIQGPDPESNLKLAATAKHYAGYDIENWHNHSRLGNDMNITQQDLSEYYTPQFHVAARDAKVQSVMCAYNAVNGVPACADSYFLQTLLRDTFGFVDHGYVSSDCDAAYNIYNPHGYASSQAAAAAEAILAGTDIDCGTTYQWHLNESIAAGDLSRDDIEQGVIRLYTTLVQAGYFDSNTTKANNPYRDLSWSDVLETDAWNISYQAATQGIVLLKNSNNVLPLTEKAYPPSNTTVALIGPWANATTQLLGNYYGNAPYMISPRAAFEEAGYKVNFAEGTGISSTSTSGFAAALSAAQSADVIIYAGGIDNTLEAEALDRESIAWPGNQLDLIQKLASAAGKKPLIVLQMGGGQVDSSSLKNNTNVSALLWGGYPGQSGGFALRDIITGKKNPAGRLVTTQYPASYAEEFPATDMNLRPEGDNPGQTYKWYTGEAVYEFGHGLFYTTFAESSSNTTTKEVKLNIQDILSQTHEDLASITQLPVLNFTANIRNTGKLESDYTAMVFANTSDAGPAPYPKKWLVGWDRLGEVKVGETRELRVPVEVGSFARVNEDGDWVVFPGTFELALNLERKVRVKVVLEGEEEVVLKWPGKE
Procedure, shortened: (§1)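 A. niger N402 was grown in minimal medium with 50 mM (0.75% w/v) xylose or 1% w/v beechwood xylan as sole carbon source. Secretomes were sampled at days 1–9, brought to pH 4.5 with phosphate/citrate buffer and labeled unconcentrated with Cy5 ABPs. In competition runs, secretome was preincubated with competitor (e.g. 100 μM aziridine) before ABP. Bands were read by SDS-PAGE fluorescence scan.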

[2] = molecular target: ∼30 kDa band (XlnC, β-xylanase) (Aspergillus niger, UniProt C5J411); experiment: as above; assay type: binding, A. niger; conditions: xylan-induced secretome preincubated with competitor, then ABP 8
Procedure, shortened: as §1

## Cc1cc(=O)oc2cc(O[C@@H]3OC[C@@H](O[C@@H]4OC[C@@H](O)[C@H](O)[C@H]4O)[C@H](O)[C@H]3O)ccc12 [4MU-β-D-xylobioside]
ASPACDRAFT_127619
  IC50: 204 µM

## OC[C@@H]1[C@@H](O)[C@H](O)[C@@H](O)[C@@H]2O[C@H]12 [Compound 22, cyclophellitol]
[1]; xylan-induced secretome preincubated with competitor, then ABP 8
  competition of ∼130 kDa band labeling by 8: No labeling inhibition
[2]
  competition of ∼30 kDa band labeling by 8: No labeling inhibition

## OC[C@@H]1[C@@H](O)[C@H](O)[C@@H](O)[C@@H]2N[C@H]12 [Compound 23, cyclophellitol aziridine]
[1]; preincubation with 100 μM competitor
  competition of ∼130 kDa band labeling by 8: some loss of intensity
